# From PubChem BioAssay
# Compounds with a hit are over-represented: about 2.9% of the library has one in this group of screens.
# SENP7 block – SENP7 protease inhibitors, primary screen, biochemical, luminescence, uHTS; Sentrin-specific protease 7 (Homo sapiens), Q9BQF6; recombinant SENP7, Z-RLRGG-aminoluciferin luminescence, 40 min; inhibition, % at 5 µM; 330,000 tested, 1.5% active; AID 434973, 2010;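 active = inhibition above about 50% at the single test dose, limit read from the data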
# SENP8 block-1 – SENP8 protease inhibitors, primary screen, biochemical, luminescence. purified SENP8, Z-RLRGG-aminoluciferin cleavage. Sentrin-specific protease 8 (Homo sapiens), Q96LD8. inhibition, % at 10 µM. 330,000 tested, 1.2% active; in the data active = inhibition above about 50%
# Target sequence (Q96LD8 whole entry, looked up): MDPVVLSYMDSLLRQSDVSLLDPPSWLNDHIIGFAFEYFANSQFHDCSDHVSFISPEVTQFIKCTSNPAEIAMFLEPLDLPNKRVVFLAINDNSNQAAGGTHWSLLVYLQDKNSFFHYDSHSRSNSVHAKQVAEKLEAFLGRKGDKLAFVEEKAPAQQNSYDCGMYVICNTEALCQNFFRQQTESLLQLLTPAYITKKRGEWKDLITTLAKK
# SENP1 FRET inh – human SENP1 catalytic domain inhibitors, primary screen, biochemical, FRET, uHTS | Sentrin-specific protease 1 (Homo sapiens), Q9P0U3 | recombinant SENP1 catalytic domain, CyPet-SUMO1-YPet FRET cleavage | inhibition, % at 10 µM | 360,000 tested, 0.21% active;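 active = inhibition at least 30% at 10 µM, raw YFP signal under a set limit, fluorescence ratio 0.5 to 1.5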
# Target sequence (Q9P0U3 419-644 limits assumed): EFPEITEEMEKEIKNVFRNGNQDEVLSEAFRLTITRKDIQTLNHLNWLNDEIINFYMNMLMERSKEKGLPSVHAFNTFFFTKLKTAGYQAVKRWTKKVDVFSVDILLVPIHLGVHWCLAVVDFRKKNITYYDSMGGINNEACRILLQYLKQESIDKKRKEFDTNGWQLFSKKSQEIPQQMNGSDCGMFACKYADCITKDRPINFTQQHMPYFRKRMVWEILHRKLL
#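 Test system: human SENP1 catalytic domain; medium: Tris pH 8 buffer plus EDTA, NaCl, BME, BSA, NP40, catalase; incubation: 50 min reaction at room temperature; technique: FRET, CFP and YFP emission; controls: no-enzyme low control and enzyme-plus-DMSO high control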
# SENP8 block-2 – human SENP8 protease inhibitors, primary screen, biochemical, fluorescence, Nedd8 protein substrate, uHTS | Sentrin-specific protease 8 (Homo sapiens), Q96LD8 | recombinant SENP8 | inhibition, % at 20 µM | 360,000 tested, 0.64% active | AID 602440, 2012; in the data active = inhibition mostly above about 40%, no sharp cut-off; inactive = mostly below about 27%
# SENP6 block – SENP6 protease inhibitors, primary screen, biochemical, luminescence, uHTS | 330,000 tested, 1.8% active | inhibition, % at 10 µM | Sentrin-specific protease 6 (Homo sapiens), Q9GZR1 | Recombinant SENP6 catalytic domain, aminoluciferin luminescence;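 active = inhibition above about 50% at the single tested dose, limit read from the data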
# HSP90 inh – HSP90 inhibitors, primary screen, cell lysate, luminescence | Heat shock protein HSP 90 (rabbit reticulocyte lysate; luciferase refolding) | Rabbit reticulocyte lysate, luciferase refolding luminescence, 3 h | inhibition, % at 5.6 µM | 290,000 tested, 0.91% active;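 active = inhibition above the screen-wide mean plus 3 SD, computed separately per campaign, cut at about 16% in these data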;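 also: inhibitors lower the luminescence because luciferase stays unfolded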
# A number is an active result; – = inactive; · = no result given.
SMILES,SENP7 block,SENP8 block-1,SENP1 FRET inh,SENP8 block-2,SENP6 block,HSP90 inh
COC(=O)C1=C(O)C(C(=O)OC)C(c2ccc(C)cc2)C(C#N)(C#N)C1c1ccc(C)cc1 (stereo not given),–,–,–,–,–,–
COc1cc(Br)cc(/C=C/c2ccc3cccc(O)c3n2)c1O,–,–,67.1,–,–,–
CCCCN1C(=O)/C(=C/C=C2/CC(C)(C)CN2C)SC1=S,–,–,–,46,–,–
COc1cc([N+](=O)[O-])cc(/C=N/NC(=O)C(C)Nc2ccccc2C)c1O (stereo not given),–,–,–,41,–,–
COc1ccccc1NC(=O)CN1CCN(c2ccccc2)CC1,–,–,–,–,–,–
CCN(CC)c1ccc(/C=N\NC(N)=O)cc1,–,–,–,–,–,–
CC(C)OCCCNC(=O)c1ccc(CN2CCc3ccccc3C2)cc1,–,–,–,–,–,–
O=C(CC1SC(=NCc2ccccc2)NC1=O)Nc1ccccc1 (stereo not given),–,–,–,–,–,–
O=C(NCCc1ccccc1)C(=O)NCC1OCCCN1S(=O)(=O)c1cc(F)ccc1F (stereo not given),–,–,–,–,–,16
O=C(Cc1ccccc1)Nc1cccc([N+](=O)[O-])c1,–,–,–,–,–,–
Cc1cc(C)nc(NC(=O)/C=C/c2ccccc2Cl)c1,81.5,–,–,–,82.7,–
CCOc1cc(C(c2c(C)[nH][nH]c2=O)c2c(C)[nH][nH]c2=O)ccc1OCc1ccc([N+](=O)[O-])cc1,–,–,–,37.4,–,–
O=C(CC1Nc2ccccc2NC1=O)c1ccccc1 (stereo not given),–,59.0,·,·,72.0,–
Cn1cccc1/C=C1\SC(=S)N(NC(=O)c2ccccc2O)C1=O,–,–,–,47,–,–
Cc1nc(NC(=O)c2ccc(Cl)cc2)sc1-c1csc(Nc2cccc(F)c2)n1,·,·,·,·,·,69
CCOC(=O)[C@H]1[C@H]2COc3ccc(Br)cc3[C@@H]2N2C(=O)CN(Cc3ccco3)C(=O)[C@@]12C,–,–,–,–,–,·
Fc1ccc(-c2nc3nc4ccccc4nc3n2Cc2ccco2)cc1,–,–,–,–,–,16.8
Oc1c(Br)cc(Br)cc1C=Nc1cccc2ncccc12,–,50.2,–,–,71.9,·
CCOc1cc(/C=N/O)cc(Br)c1OCC,–,–,–,–,–,–
O=[N+]([O-])c1ccc2c(c1Nc1ccccc1)=NC1(CCCCC1)N=2,–,–,–,44.6,–,–
O=C(Nc1ccccc1C(=O)Nc1ccc(Br)cn1)c1ccccc1Cl,–,–,–,–,–,·
O=S(=O)(Nc1ccc(-c2nc3cccnc3s2)cc1)c1ccccc1F,–,66,–,–,83,–
Cc1ccnc(NC(=O)/C=C/c2ccccc2[N+](=O)[O-])c1,77.8,69.3,·,·,–,–
Cc1ccnc(NC(=O)c2ccccc2[N+](=O)[O-])c1,–,–,–,–,–,–
O=C1c2cc(Br)ccc2N(Cc2ccc(Br)cc2)S(=O)(=O)C1c1cc(Cl)c(Cl)cc1[N+](=O)[O-] (stereo not given),–,–,–,–,–,·
SMILES,SENP7 block,SENP8 block-1,SENP1 FRET inh,SENP8 block-2,SENP6 block,HSP90 inh
CN(C)CCNc1ccc(CO)c2sc3ccc(O)cc3c(=O)c12,·,·,–,45.1,·,·
CCOC(=O)N1CCN(C2=C(NS(=O)(=O)c3ccc(NC(C)=O)cc3)C(=O)c3ccccc3C2=O)CC1,–,–,–,73.2,–,–
CCOc1ccc(NC(=O)c2ccc(NS(=O)(=O)c3cccs3)cc2)cc1,–,–,–,–,–,–
CCN(CC)c1ccc2nc3ccc(N)cc3[n+](-c3ccccc3)c2c1,–,–,–,39,–,·
C(=C\c1ccccc1)/C=N/Nc1nncc(-c2ccccc2)n1,–,–,·,·,–,–
COc1cc(/C=N/NC(=O)c2cc(C)oc2C)ccc1O,–,–,–,–,–,–
O=C(Nc1cccc([N+](=O)[O-])c1)c1ccc([N+](=O)[O-])o1,·,·,–,–,·,·
COc1cccc(CNC(=O)c2ccc(COc3ccccc3)cc2)c1,–,–,–,–,–,–
COc1ccc(-c2ccc(/C=C3\C(=O)N(c4ccccc4)N=C3c3ccccc3)o2)c([N+](=O)[O-])c1,–,–,–,46.0,–,–
CC(C)Cc1csc(NC(=O)C(C)C)c1C(=O)O,–,–,–,–,–,–
COc1ccc(-[n+]2c(C)cc(/C=C3\Sc4ccccc4N3C)cc2C)cc1,–,–,–,43,–,–
CC1=NN(c2ccccc2)C(=O)/C1=C/c1cccs1,–,–,–,–,–,–
CC1CCN(C(=O)CCNS(=O)(=O)c2ccc3c(c2)oc(=O)n3C)CC1,–,–,–,–,–,–
CCOC1=C2CN(S(=O)(=O)c3ccc(C)cc3)[C@H](c3ccccc3)C[C@@H]2N(S(=O)(=O)c2ccc(C)cc2)[C@H](c2cccs2)C1,·,·,–,–,·,·
Cc1ccc2nc(-c3ccc(NC(=O)CCN4C(=O)c5ccccc5C4=O)cc3)sc2c1,–,51,–,–,74,–
COC(=O)c1c(NC(=O)c2ccco2)sc2c1CCC2,–,–,–,–,–,–
CCCS(=O)(=O)NC(=O)C1(C)CCN(C(=O)c2cccc(OC(F)(F)F)c2)C1 (stereo not given),·,·,–,–,·,·
CCOc1ccc(NC(=O)CN(C)C(=O)Cn2cnc3c2c(=O)n(C)c(=O)n3C)cc1OCC,–,–,–,–,–,·
CCn1ccnc1CN(C)Cc1cn(-c2ccccc2)nc1-c1ccc(OC)cc1F,–,–,–,–,–,–
COc1ccc(N2CCN(C(=O)c3cc(=O)c4cc(C)c(C)cc4o3)CC2)cc1,–,–,–,–,–,–
Cc1cc2c(NCc3ccccc3)ncnc2s1,–,–,–,–,–,–
O=C(N/N=C/c1ccccc1OCC(=O)N1CCCC1)C(=O)Nc1ccccc1F,61,–,–,–,70,–
CCCCOc1ncnc2c1[nH]c1ccc(C)cc12,51.0,–,–,–,–,–
Nc1cc2[nH]c(=O)c3ccccc3c2cc1[N+](=O)[O-],·,·,–,–,·,·
O=C(Cn1cc(SCc2cccc(Cl)c2)c2ccccc21)N1CCOCC1,54.8,–,–,–,–,–
O=[N+]([O-])c1cnc2nc(-c3ccncc3)nn2c1O,96.5,92.8,–,–,98.9,–
CC1=NN(c2ccccc2)C(=O)/C1=C\c1cc(C)n(-c2cccnc2)c1C,–,–,–,42,–,–
Cc1cc(C2=NNC(=NC3CCCCC3)SC2)c(C)n1-c1c(C)n(C)n(-c2ccccc2)c1=O,–,–,–,–,–,–
